Data from ChEMBL document CHEMBL1770131, “Radiosynthesis and preliminary evaluation of 4-[18F]fluoro-N-[4-[6-(isopropylamino)pyrimidin-4-yl]-1,3-thiazol-2-yl]-N-methylbenzamide as a new positron emission tomography ligand for metabotropic glutamate receptor subtype 1” (Bioorg Med Chem Lett, 2011).

What was measured:
[1] = tested on: Thalamus; assay: Biodistribution in Sprague-Dawley rat thalamus at 5 MBq, iv after 30 mins by autoradiography; format: ADME, organism-based; conditions: in vivo, 0.5 h
In short: (§1)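 Male Sprague–Dawley rats given about 5 MBq radioligand in saline by tail vein, with or without co-injected JNJ16259685 at 1 mg/kg. Killed by cervical dislocation 30 min after injection. Brains frozen on dry ice, cut into 20 µm sagittal sections, and imaged by autoradiography as for the in vitro sections.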

[2] = tested on: Rattus norvegicus; assay: Biodistribution in Sprague-Dawley rat pons-medulla at 5 MBq, iv after 30 mins by autoradiography in presence of 1 mg/kg of mGluR1 antagonist JNJ16259685; format: organism-based; set-up: dose 1 mg/kg, route intravenous; conditions: in vivo, 0.5 h; in short: as §1
[3] = tested on: Thalamus; assay: Biodistribution in Sprague-Dawley rat thalamus at 5 MBq, iv after 30 mins by autoradiography in presence of 1 mg/kg of mGluR1 antagonist JNJ16259685; format: organism-based; set-up: dose 1 mg/kg, route intravenous; conditions: in vivo, 0.5 h; in short: as §1
[4] = tested on: Hippocampus; assay: Biodistribution in Sprague-Dawley rat hippocampus at 5 MBq, iv after 30 mins by autoradiography; format: ADME, organism-based; conditions: in vivo, 0.5 h; in short: as §1
[5] = tested on: Cerebellum; assay: Biodistribution in Sprague-Dawley rat cerebellum at 5 MBq, iv after 30 mins by autoradiography in presence of 1 mg/kg of mGluR1 antagonist JNJ16259685; format: organism-based; set-up: dose 1 mg/kg, route intravenous; conditions: in vivo, 0.5 h; in short: as §1
[6] = tested on: Rattus norvegicus; assay: Biodistribution in Sprague-Dawley rat pons-medulla at 5 MBq, iv after 30 mins by autoradiography; format: ADME, organism-based; conditions: in vivo, 0.5 h; in short: as §1
[7] = tested on: Cerebral cortex; assay: Biodistribution in Sprague-Dawley rat cerebral cortex at 5 MBq, iv after 30 mins by autoradiography; format: ADME, organism-based; conditions: in vivo, 0.5 h; in short: as §1
[8] = tested on: Cerebellum; assay: Biodistribution in Sprague-Dawley rat cerebellum at 5 MBq, iv after 30 mins by autoradiography; format: ADME, organism-based; conditions: in vivo, 0.5 h; in short: as §1
[9] = tested on: Striatum; assay: Biodistribution in Sprague-Dawley rat striatum at 5 MBq, iv after 30 mins by autoradiography in presence of 1 mg/kg of mGluR1 antagonist JNJ16259685; format: organism-based; set-up: dose 1 mg/kg, route intravenous; conditions: in vivo, 0.5 h; in short: as §1
[10] = Octanol-water distribution coefficient, Log D of the compound in at pH 7.4 by shaking method; format: physicochemical
In short: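 Radioligand partitioned between n-octanol and PBS at pH 7.4 by shaking. Vortexed 3 min at room temperature, centrifuged 3500 rpm for 5 min. 1 mL of each phase weighed and counted. Organic layer re-partitioned until Log D values were consistent. Log D = Log[cpm/g octanol / cpm/g PBS]. Done in triplicate.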

[11] = tested on: Hippocampus; assay: Biodistribution in Sprague-Dawley rat hippocampus at 5 MBq, iv after 30 mins by autoradiography in presence of 1 mg/kg of mGluR1 antagonist JNJ16259685; format: organism-based; set-up: dose 1 mg/kg, route intravenous; conditions: in vivo, 0.5 h; in short: as §1
[12] = tested on: Striatum; assay: Biodistribution in Sprague-Dawley rat striatum at 5 MBq, iv after 30 mins by autoradiography; format: ADME, organism-based; conditions: in vivo, 0.5 h; in short: as §1
[13] = tested on: Cerebral cortex; assay: Biodistribution in Sprague-Dawley rat cerebral cortex at 5 MBq, iv after 30 mins by autoradiography in presence of 1 mg/kg of mGluR1 antagonist JNJ16259685; format: organism-based; set-up: dose 1 mg/kg, route intravenous; conditions: in vivo, 0.5 h; in short: as §1

Drug uptake [1]: 672.6 PSL/mm2
Drug uptake [2]: 58.8 PSL/mm2
Drug uptake [3]: 63.1 PSL/mm2
Drug uptake [4]: 428.1 PSL/mm2
Drug uptake [5]: 76.6 PSL/mm2
Drug uptake [6]: 69.3 PSL/mm2
Drug uptake [7]: 342.2 PSL/mm2
Drug uptake [8]: 635.9 PSL/mm2
Drug uptake [9]: 54.1 PSL/mm2
logD [10]: 1.46
Drug uptake [11]: 58.3 PSL/mm2
Drug uptake [12]: 478.5 PSL/mm2
Drug uptake [13]: 49.6 PSL/mm2
SMILES: CC(C)Nc1cc(-c2csc(N(C)C(=O)c3ccc([18F])cc3)n2)ncn1
